Values after ≈ are worked out from the molar mass of the structure shown.
Key:
Vero = experiment: Cytotoxicity against african green monkey Vero cells after 72 hrs by MTT assay; format: cell-based; conditions: Chlorocebus sabaeus
How it was run: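 Vero cells were exposed to compounds for 72 h. Viability was measured by cellular conversion of MTT into formazan (non-radioactive proliferation assay), and the cytotoxic concentration was reported as IC50.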

Candida albicans [1] = experiment: Ratio of ampotericin-B MIC to compound MIC against Candida albicans; format: functional
Escherichia coli [2] = experiment: Ratio of ciprofloxacin MIC to compound MIC against Escherichia coli ATCC 25922; format: functional
Staphylococcus aureus [3] = experiment: Ratio of ciprofloxacin MIC to compound MIC against Staphylococcus aureus ATCC 25923; format: functional
Candida albicans [4] = experiment: Antifungal activity against Candida albicans after 48 hrs by two fold agar dilution method; format: functional
How it was run: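 Two-fold serial dilutions in DMSO were tested against C. albicans by agar dilution. Cultures were incubated for 48 h at 35 °C and growth was monitored. MIC was taken as the lowest concentration (highest dilution) that arrested fungal growth.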

Staphylococcus aureus [5] = experiment: Antibacterial activity against methicillin-resistant Staphylococcus aureus ATCC 43866 by broth dilution method; format: functional
Staphylococcus aureus [6] = experiment: Antibacterial activity against methicillin-susceptible Staphylococcus aureus ATCC 35556 by broth dilution method; format: functional
Klebsiella pneumoniae = experiment: Antibacterial activity against Klebsiella pneumoniae by two fold broth dilution method; format: functional
Escherichia coli [7] = experiment: Antibacterial activity against Escherichia coli ATCC 25922 by two fold broth dilution method; format: functional
Bacillus spizizenii [8] = experiment: Antibacterial activity against Bacillus subtilis ATCC 6633 by two fold broth dilution method; format: functional
Staphylococcus aureus [9] = experiment: Antibacterial activity against Staphylococcus aureus ATCC 25923 by two fold broth dilution method; format: functional
Staphylococcus aureus [10] = experiment: Ratio of ciprofloxacin MIC to compound MIC against methicillin-susceptible Staphylococcus aureus ATCC 35556; format: functional
[11] = system: Mycobacterium tuberculosis; experiment: Antitubercular activity against Mycobacterium tuberculosis H37Rv after 7 days by resazurin microtitre assay; format: functional; conditions: 168 h
Staphylococcus aureus [12] = experiment: Ratio of ciprofloxacin MIC to compound MIC against methicillin-resistant Staphylococcus aureus ATCC 43866; format: functional
Bacillus spizizenii [13] = experiment: Ratio of ciprofloxacin MIC to compound MIC against Bacillus subtilis ATCC 6633; format: functional

Cn1cc([N+](=O)[O-])cc1-c1nnc(-c2cc(-c3ccccc3)nc3ccc(Cl)cc23)o1
IC50 (Vero): 328 µM
Ratio (Candida albicans [1]): 3
Ratio (Escherichia coli [2]): 3
Ratio (Staphylococcus aureus [3]): 3
MIC (Candida albicans [4]): 0.78 µg/mL (≈ 1.81 µM)
MIC (Staphylococcus aureus [5]): 1.56 µg/mL (≈ 3.61 µM)
MIC (Staphylococcus aureus [6]): 0.39 µg/mL (≈ 0.903 µM)
MIC (Klebsiella pneumoniae): 12.5 µg/mL (≈ 28.9 µM)
MIC (Escherichia coli [7]): 0.39 µg/mL (≈ 0.903 µM)
MIC (Bacillus spizizenii [8]): 1.56 µg/mL (≈ 3.61 µM)
MIC (Staphylococcus aureus [9]): 0.39 µg/mL (≈ 0.903 µM)

Cn1cc([N+](=O)[O-])cc1-c1nnc(C2CCCNC2)o1 (stereo not given)
IC50 (Vero): 611 µM
Ratio (Candida albicans [1]): 2
Ratio (Staphylococcus aureus [10]): 2
Ratio (Staphylococcus aureus [3]): 2
MIC [11]: 35.6 µg/mL (≈ 128 µM)
MIC (Candida albicans [4]): 1.56 µg/mL (≈ 5.63 µM)
MIC (Staphylococcus aureus [5]): 1.56 µg/mL (≈ 5.63 µM)
MIC (Staphylococcus aureus [6]): 0.39 µg/mL (≈ 1.41 µM)
MIC (Klebsiella pneumoniae): 12.5 µg/mL (≈ 45.1 µM)
MIC (Escherichia coli [7]): 3.12 µg/mL (≈ 11.3 µM)
MIC (Bacillus spizizenii [8]): 1.56 µg/mL (≈ 5.63 µM)
MIC (Staphylococcus aureus [9]): 0.78 µg/mL (≈ 2.81 µM)

Cn1cc([N+](=O)[O-])cc1-c1nnc(-c2ccc(Cl)cc2Cl)o1
IC50 (Vero): 387 µM
Ratio (Candida albicans [1]): 2
Ratio (Staphylococcus aureus [12]): 2
Ratio (Staphylococcus aureus [10]): 2
Ratio (Bacillus spizizenii [13]): 2
Ratio (Staphylococcus aureus [3]): 3
MIC [11]: 18.4 µg/mL (≈ 54.3 µM)
MIC (Candida albicans [4]): 1.56 µg/mL (≈ 4.6 µM)
MIC (Staphylococcus aureus [5]): 0.78 µg/mL (≈ 2.3 µM)
MIC (Staphylococcus aureus [6]): 0.39 µg/mL (≈ 1.15 µM)
MIC (Klebsiella pneumoniae): 12.5 µg/mL (≈ 36.9 µM)
MIC (Escherichia coli [7]): 1.56 µg/mL (≈ 4.6 µM)
MIC (Bacillus spizizenii [8]): 0.78 µg/mL (≈ 2.3 µM)
MIC (Staphylococcus aureus [9]): 0.39 µg/mL (≈ 1.15 µM)

Cn1cc([N+](=O)[O-])cc1-c1nnc(-c2ccc(C#N)cc2)o1
IC50 (Vero): 315 µM
Ratio (Candida albicans [1]): 2
Ratio (Staphylococcus aureus [10]): 2
Ratio (Staphylococcus aureus [3]): 2
MIC [11]: 84.6 µg/mL (≈ 287 µM)
MIC (Candida albicans [4]): 1.56 µg/mL (≈ 5.28 µM)
MIC (Staphylococcus aureus [5]): 1.56 µg/mL (≈ 5.28 µM)
MIC (Staphylococcus aureus [6]): 0.39 µg/mL (≈ 1.32 µM)
MIC (Klebsiella pneumoniae): 12.5 µg/mL (≈ 42.3 µM)
MIC (Escherichia coli [7]): 6.25 µg/mL (≈ 21.2 µM)
MIC (Bacillus spizizenii [8]): 1.56 µg/mL (≈ 5.28 µM)
MIC (Staphylococcus aureus [9]): 0.78 µg/mL (≈ 2.64 µM)

Cn1cc([N+](=O)[O-])cc1-c1nnc(Cc2ccccc2F)o1
IC50 (Vero): 245 µM
Ratio (Candida albicans [1]): 2
Ratio (Bacillus spizizenii [13]): 2
Ratio (Staphylococcus aureus [3]): 2
MIC [11]: 8.6 µg/mL (≈ 28.5 µM)
MIC (Candida albicans [4]): 1.56 µg/mL (≈ 5.16 µM)
MIC (Staphylococcus aureus [5]): 1.56 µg/mL (≈ 5.16 µM)
MIC (Staphylococcus aureus [6]): 1.56 µg/mL (≈ 5.16 µM)
MIC (Klebsiella pneumoniae): 12.5 µg/mL (≈ 41.4 µM)
MIC (Escherichia coli [7]): 1.56 µg/mL (≈ 5.16 µM)
MIC (Bacillus spizizenii [8]): 0.78 µg/mL (≈ 2.58 µM)
MIC (Staphylococcus aureus [9]): 0.78 µg/mL (≈ 2.58 µM)

O=[N+]([O-])c1c[nH]c(-c2nnc(-c3cc(-c4ccccc4)nc4ccc(Cl)cc34)o2)c1
IC50 (Vero): 281 µM
Ratio (Escherichia coli [2]): 2
MIC [11]: 97.2 µg/mL (≈ 233 µM)
MIC (Candida albicans [4]): 1.56 µg/mL (≈ 3.73 µM)
MIC (Staphylococcus aureus [5]): 3.12 µg/mL (≈ 7.48 µM)
MIC (Staphylococcus aureus [6]): 1.56 µg/mL (≈ 3.73 µM)
MIC (Klebsiella pneumoniae): 25 µg/mL (≈ 59.8 µM)
MIC (Escherichia coli [7]): 0.78 µg/mL (≈ 1.87 µM)
MIC (Bacillus spizizenii [8]): 3.12 µg/mL (≈ 7.48 µM)
MIC (Staphylococcus aureus [9]): 1.56 µg/mL (≈ 3.73 µM)

Cn1cc([N+](=O)[O-])cc1-c1nnc(-c2ccc[nH]2)o1
IC50 (Vero): 208 µM
Ratio (Candida albicans [1]): 3
Ratio (Staphylococcus aureus [12]): 2
Ratio (Staphylococcus aureus [10]): 2
Ratio (Bacillus spizizenii [13]): 2
Ratio (Staphylococcus aureus [3]): 3
MIC [11]: 29.3 µg/mL (≈ 113 µM)
MIC (Candida albicans [4]): 0.78 µg/mL (≈ 3.01 µM)
MIC (Staphylococcus aureus [5]): 0.78 µg/mL (≈ 3.01 µM)
MIC (Staphylococcus aureus [6]): 0.39 µg/mL (≈ 1.5 µM)
MIC (Klebsiella pneumoniae): 12.5 µg/mL (≈ 48.2 µM)
MIC (Escherichia coli [7]): 1.56 µg/mL (≈ 6.02 µM)
MIC (Bacillus spizizenii [8]): 0.78 µg/mL (≈ 3.01 µM)
MIC (Staphylococcus aureus [9]): 0.39 µg/mL (≈ 1.5 µM)

COc1cc(/C=C/c2nnc(-c3cc([N+](=O)[O-])cn3C)o2)ccc1O
IC50 (Vero): 202 µM
Ratio (Candida albicans [1]): 2
Ratio (Staphylococcus aureus [10]): 2
Ratio (Staphylococcus aureus [3]): 2
MIC [11]: 51.8 µg/mL (≈ 151 µM)
MIC (Candida albicans [4]): 12.5 µg/mL (≈ 36.5 µM)
MIC (Staphylococcus aureus [5]): 1.56 µg/mL (≈ 4.56 µM)
MIC (Staphylococcus aureus [6]): 0.39 µg/mL (≈ 1.14 µM)
MIC (Klebsiella pneumoniae): 50 µg/mL (≈ 146 µM)
MIC (Escherichia coli [7]): 3.12 µg/mL (≈ 9.13 µM)
MIC (Bacillus spizizenii [8]): 1.56 µg/mL (≈ 4.56 µM)
MIC (Staphylococcus aureus [9]): 0.78 µg/mL (≈ 2.28 µM)

O=[N+]([O-])c1c[nH]c(-c2nnc(-c3ccc[nH]3)o2)c1
IC50 (Vero): 226 µM
Ratio (Escherichia coli [2]): 2
Ratio (Staphylococcus aureus [3]): 2
MIC [11]: 15.7 µg/mL (≈ 64 µM)
MIC (Candida albicans [4]): 1.56 µg/mL (≈ 6.36 µM)
MIC (Staphylococcus aureus [5]): 1.56 µg/mL (≈ 6.36 µM)
MIC (Staphylococcus aureus [6]): 1.56 µg/mL (≈ 6.36 µM)
MIC (Klebsiella pneumoniae): 12.5 µg/mL (≈ 51 µM)
MIC (Escherichia coli [7]): 0.78 µg/mL (≈ 3.18 µM)
MIC (Bacillus spizizenii [8]): 1.56 µg/mL (≈ 6.36 µM)
MIC (Staphylococcus aureus [9]): 0.78 µg/mL (≈ 3.18 µM)

COc1cccc(-c2nnc(-c3cc([N+](=O)[O-])cn3C)o2)c1
IC50 (Vero): 299 µM
Ratio (Candida albicans [1]): 2
Ratio (Staphylococcus aureus [10]): 2
Ratio (Staphylococcus aureus [3]): 2
MIC [11]: 37.4 µg/mL (≈ 125 µM)
MIC (Candida albicans [4]): 1.56 µg/mL (≈ 5.2 µM)
MIC (Staphylococcus aureus [5]): 1.56 µg/mL (≈ 5.2 µM)
MIC (Staphylococcus aureus [6]): 0.39 µg/mL (≈ 1.3 µM)
MIC (Klebsiella pneumoniae): 12.5 µg/mL (≈ 41.6 µM)
MIC (Escherichia coli [7]): 3.12 µg/mL (≈ 10.4 µM)
MIC (Bacillus spizizenii [8]): 1.56 µg/mL (≈ 5.2 µM)
MIC (Staphylococcus aureus [9]): 0.78 µg/mL (≈ 2.6 µM)

COc1cccc(OC)c1-c1nnc(-c2cc([N+](=O)[O-])cn2C)o1
IC50 (Vero): 177 µM
Ratio (Candida albicans [1]): 2
Ratio (Staphylococcus aureus [10]): 2
Ratio (Staphylococcus aureus [3]): 2
MIC [11]: 32 µg/mL (≈ 96.9 µM)
MIC (Candida albicans [4]): 1.56 µg/mL (≈ 4.72 µM)
MIC (Staphylococcus aureus [5]): 1.56 µg/mL (≈ 4.72 µM)
MIC (Staphylococcus aureus [6]): 0.39 µg/mL (≈ 1.18 µM)
MIC (Klebsiella pneumoniae): 12.5 µg/mL (≈ 37.8 µM)
MIC (Escherichia coli [7]): 6.25 µg/mL (≈ 18.9 µM)
MIC (Bacillus spizizenii [8]): 1.56 µg/mL (≈ 4.72 µM)
MIC (Staphylococcus aureus [9]): 0.78 µg/mL (≈ 2.36 µM)

Cn1cc([N+](=O)[O-])cc1-c1nnc(-c2ccccc2Br)o1
IC50 (Vero): 303 µM
Ratio (Candida albicans [1]): 2
Ratio (Staphylococcus aureus [10]): 2
Ratio (Bacillus spizizenii [13]): 2
Ratio (Staphylococcus aureus [3]): 2
MIC [11]: 12.8 µg/mL (≈ 36.7 µM)
MIC (Candida albicans [4]): 1.56 µg/mL (≈ 4.47 µM)
MIC (Staphylococcus aureus [5]): 1.56 µg/mL (≈ 4.47 µM)
MIC (Staphylococcus aureus [6]): 0.39 µg/mL (≈ 1.12 µM)
MIC (Klebsiella pneumoniae): 12.5 µg/mL (≈ 35.8 µM)
MIC (Escherichia coli [7]): 1.56 µg/mL (≈ 4.47 µM)
MIC (Bacillus spizizenii [8]): 0.78 µg/mL (≈ 2.23 µM)
MIC (Staphylococcus aureus [9]): 0.78 µg/mL (≈ 2.23 µM)

From ChEMBL document CHEMBL3085642, “Synthesis and evaluation of novel 4-nitropyrrole-based 1,3,4-oxadiazole derivatives as antimicrobial and anti-tubercular agents” (Eur J Med Chem, 2013)
